# Laboratory results published in ChEMBL document CHEMBL5715947 (Blood Cancer J, 2011).
# Active and inactive are the calls of the source. The calls are words filed in the database; no cut-off is given here.
# Assays:
# [1] = tested on: MV4-11; experiment: Induction of apoptosis in human MV4-11 cells harboring FLT3-ITD mutant assessed viable cells at 0.03 uM after 72 hrs by AnnexinV-FITC/Propidium iodide staining based flow cytometric analysis (reference value: 90.5 %); assay type: functional
# [2] = tested on: MV4-11; experiment: Induction of apoptosis in human MV4-11 cells harboring FLT3-ITD mutant assessed viable cells at 0.03 uM after 48 hrs by AnnexinV-FITC/Propidium iodide staining based flow cytometric analysis (reference value: 86.15 %); assay type: functional
# [3] = tested on: MV4-11; experiment: Induction of apoptosis in human MV4-11 cells harboring FLT3-ITD mutant assessed late apoptotic cells at 0.03 uM after 48 hrs by AnnexinV-FITC/Propidium iodide staining based flow cytometric analysis (reference value: 1.56 %); assay type: functional
# [4] = tested on: MV4-11; experiment: Induction of apoptosis in human MV4-11 cells harboring FLT3-ITD mutant assessed necrotic cells at 0.03 uM after 48 hrs by AnnexinV-FITC/Propidium iodide staining based flow cytometric analysis (reference value: 0.45 %); assay type: functional
# [5] = tested on: MV4-11; experiment: Induction of apoptosis in human MV4-11 cells harboring FLT3-ITD mutant assessed viable cells at […] after 48 hrs by AnnexinV-FITC/Propidium iodide staining based flow cytometric analysis (reference value: 86.15 %); assay type: functional; conditions: dose 0.15 µM
# [6] = tested on: MV4-11; experiment: Induction of apoptosis in human MV4-11 cells harboring FLT3-ITD mutant assessed early apoptotic cells at […] after 48 hrs by AnnexinV-FITC/Propidium iodide staining based flow cytometric analysis (reference value: 11.84 %); assay type: functional; conditions: dose 0.15 µM
# [7] = tested on: MV4-11; experiment: Induction of apoptosis in human MV4-11 cells harboring FLT3-ITD mutant assessed necrotic cells at […] after 48 hrs by AnnexinV-FITC/Propidium iodide staining based flow cytometric analysis (reference value: 0.45 %); assay type: functional; conditions: dose 0.15 µM
# [8] = tested on: MV4-11; experiment: Induction of apoptosis in human MV4-11 cells harboring FLT3-ITD mutant assessed early apoptotic cells at 0.03 uM after 72 hrs by AnnexinV-FITC/Propidium iodide staining based flow cytometric analysis (reference value: 7.34 %); assay type: functional
# [9] = tested on: MV4-11; experiment: Induction of apoptosis in human MV4-11 cells harboring FLT3-ITD mutant assessed viable cells at […] after 72 hrs by AnnexinV-FITC/Propidium iodide staining based flow cytometric analysis (reference value: 90.5 %); assay type: functional; conditions: dose 0.15 µM
# [10] = tested on: MV4-11; experiment: Induction of apoptosis in human MV4-11 cells harboring FLT3-ITD mutant assessed early apoptotic cells at […] after 72 hrs by AnnexinV-FITC/Propidium iodide staining based flow cytometric analysis (reference value: 7.34 %); assay type: functional; conditions: dose 0.15 µM
# [11] = tested on: MV4-11; experiment: Induction of apoptosis in human MV4-11 cells harboring FLT3-ITD mutant assessed late apoptotic cells at […] after 72 hrs by AnnexinV-FITC/Propidium iodide staining based flow cytometric analysis (reference value: 1.48 %); assay type: functional; conditions: dose 0.15 µM
# [12] = tested on: MV4-11; experiment: Induction of apoptosis in human MV4-11 cells harboring FLT3-ITD mutant assessed necrotic cells at […] after 72 hrs by AnnexinV-FITC/Propidium iodide staining based flow cytometric analysis (reference value: 0.53 %); assay type: functional; conditions: dose 0.15 µM
# [13] = tested on: MV4-11; experiment: Induction of apoptosis in human MV4-11 cells harboring FLT3-ITD mutant assessed increase in cleaved caspase-3/7 after 16 hrs by Caspase-Glo 3/7 assay; assay type: functional, cell-based
# [14] = tested on: MV4-11; experiment: Induction of cell cycle arrest in human MV4-11 cells harboring FLT3-ITD mutant assessed increase in cell accumulation at G1 phase after 24 hrs by Propidium iodide staining based flow cytometric analysis; assay type: functional
# Procedure, shortened: (§1)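 Cells then fixed in ice-cold 70% ethanol, stained with 20 ng/ml propidium iodide, and cell-cycle phases measured by flow cytometry.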
# [15] = tested on: RS4-11; experiment: Induction of cell cycle arrest in human RS4-11 cells assessed increase in cell accumulation at G1 phase after 24 hrs by Propidium iodide staining based flow cytometric analysis; assay type: functional; procedure, shortened: as §1
# [16] = tested on: RS4-11; experiment: Induction of cell cycle arrest in human RS4-11 cells assessed decrease in cell accumulation at S phase after 24 hrs by Propidium iodide staining based flow cytometric analysis; assay type: functional; procedure, shortened: as §1
# [17] = (§2) Induction of apoptosis in human derived Acute myeloid leukemic cells assessed increase in cleaved caspase-3/7 after 16 hrs by Caspase-Glo 3/7 assay; assay type: functional, cell-based; conditions: Leukemia cell
# Procedure, shortened: (§3)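 Expanded primary AML blasts at 300 000 cells/ml treated 16 h; caspase-3/7 activity read by Caspase-Glo 3/7 luminescence and EC50 for apoptosis induction determined.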
# [18] = tested on: Leukemia cell; experiment: as §2; assay type: functional, cell-based; procedure, shortened: as §3
# [19] = Antiproliferative activity against human derived M2 Fab type Acute myeloid leukemic cells assessed as reduction in cell viability incubated for 48 hr by CellTiter-Glo assay; assay type: functional, cell-based; conditions: Leukemia cell
# Procedure, shortened: (§4)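 Primary AML peripheral blood or bone marrow mononuclear cells thawed and expanded ex vivo; blasts counted between day 10 and 13, characterised by CD123 FACS and FLT3 genotyping. Blasts treated 48 h; proliferation IC50 read by CellTiter-Glo.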
# [20] = Antiproliferative activity against relapsed human derived M2 Fab type Acute myeloid leukemic cells harboring FLT3-ITD mutant assessed as reduction in cell viability incubated for 48 hr by CellTiter-Glo assay; assay type: functional, cell-based; conditions: Leukemia cell; procedure, shortened: as §4
# [21] = Antiproliferative activity against relapsed human derived M3 Fab type Acute myeloid leukemic cells assessed as reduction in cell viability incubated for 48 hr by CellTiter-Glo assay; assay type: functional, cell-based; conditions: Leukemia cell; procedure, shortened: as §4
# [22] = Antiproliferative activity against human derived M4 Fab type Acute myeloid leukemic cells assessed as reduction in cell viability incubated for 48 hr by CellTiter-Glo assay; assay type: functional, cell-based; conditions: Leukemia cell; procedure, shortened: as §4
# [23] = Antiproliferative activity against human derived M5b Fab type Acute myeloid leukemic cells assessed as reduction in cell viability incubated for 48 hr by CellTiter-Glo assay; assay type: functional, cell-based; conditions: Leukemia cell; procedure, shortened: as §4
# [24] = Antiproliferative activity against human derived Acute myeloid leukemic cells assessed as reduction in cell viability incubated for 48 hr by CellTiter-Glo assay; assay type: functional, cell-based; conditions: Leukemia cell
# [25] = tested on: MV4-11; experiment: Antitumor activity against human MV4-11 cells harboring FLT-3 ITD mutant xenografted in BALB/c nude mouse assessed as decrease in phosphorylated STAT5 at Y694 residue at 150 mg/kg, po measured after 2 to 4 hrs by Western blot analysis; assay type: functional, organism-based; conditions: time 2-4 hrs
# Procedure, shortened: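 Mice bearing s.c. MV4-11 xenografts given a single oral dose of 150 mg/kg in methylcellulose/Tween vehicle. Tumours harvested at 2 and 4 h; lysates immunoblotted for phospho-STAT5 with actin as loading control.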
# [26] = tested on: MV4-11; experiment: Antitumor activity against human MV4-11 cells harboring FLT-3 ITD mutant xenografted in BALB/c nude mouse assessed as tumor growth inhibition at 50 mg/kg, po administered daily for 21 days relative to control; assay type: functional; conditions: MV4-11, 504 h, time 21 day, read-out: TGI
# Procedure, shortened: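 Female BALB/c nude mice implanted s.c. in right flank with 1 × 10^7 MV4-11 cells in serum-free medium mixed 1:1 with Matrigel. Randomised on day 11 at mean 146–150 mm3 (n=10/group); oral hydrochloride salt once daily for 21 days in 0.5% methylcellulose/0.1% Tween-80. Doses are free-base equivalents; caliper twice weekly; ANOVA with Dunnett's test.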
# [27] = tested on: MOLM-13; experiment: Antitumor activity against human MOLM-13 cells harboring FLT-3 ITD mutant xenografted in BALB/c nude mouse assessed as tumor growth inhibition at 150 mg/kg, […] relative to control; assay type: functional; conditions: MOLM-13, 168 h, route po, read-out: TGI
# [28] = tested on: MOLM-13; experiment: Antitumor activity against human MOLM-13 cells harboring FLT-3 ITD mutant xenografted in BALB/c nude mouse assessed as decrease in metastatic incidence at 150 mg/kg, po bid administered daily for 7 days; assay type: functional; conditions: time 7 day
compound,measurement,setting,value
C1=N/C2=N/c3ccc(OCCN4CCCC4)c(c3)COC/C=C/COCc3cccc(c3)C(=C1)N2 [PACRITINIB],Activity,[1],72.52%
same,Activity,[2],68.98%
same,Activity,[3],5.58%
same,Activity,[4],0.94%
same,Activity,[5],35.61%
same,Activity,[6],39.9%
same,Activity,[7],4.18%
same,Activity,[8],22.69%
same,Activity,[9],20.38%
same,Activity,[10],58.69%
same,Activity,[11],15.1%
same,Activity,[12],4.06%
same,Activity,[13],Dose-Dependent Effect
same,EC50,"[13]; MV4-11, 16 h",960 nM
same,Activity,[14],Dose-Dependent Effect
same,Activity,[15],Dose-Dependent Effect
same,Activity,[16],Dose-Dependent Effect
same,EC50,[17],268 nM
same,Activity,[18],Dose-Dependent Effect
same,IC50,[19],350 nM
same,IC50,[20],340 nM
same,IC50,[21],210 nM
same,IC50,[22],840 nM
same,IC50,[23],240 nM
same,IC50,[24],460 nM
same,Activity,[25],Active
same,inhibition in vivo at 50 mg/kg,[26],92%
same,inhibition in vivo at 150 mg/kg,[27],83%
same,Activity,[28],0.33
